Source: ChEMBL document CHEMBL6092172, “Exploration and characterization of the antimalarial activity of cyclopropyl carboxamides that target the mitochondrial protein, cytochrome b” (Eur J Med Chem, 2024)
Values belong to the molecule of their own block, whether it stands above or below them. Calls of active or inactive are those of the source. The calls are words filed in the database; no cut-off is given here.

Columns and labels:
[1] = test system: Plasmodium falciparum; assay: Antimalarial activity against asexual Plasmodium falciparum SB1-A6 incubated for 72 hrs by SYBR green staining based flow cytometry analysis; assay type: functional, organism-based; conditions: SB1-A6, 72 h
How it was run: (§1)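 Asexual parasites were exposed to compound for 72 h and growth was read as SYBR green signal by flow cytometry (FACS).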

[2] = test system: Plasmodium falciparum; assay: Antimalarial activity against asexual Plasmodium falciparum Dd2 harbouring ScDHODH incubated for 72 hrs by SYBR green staining based flow cytometry analysis; assay type: functional, organism-based; conditions: Dd2, 72 h; how it was run: as §1
[3] = test system: Plasmodium falciparum; assay: Effect on oxygen consumption rate in Plasmodium falciparum infected with human RBC at 5 uM in presence of TMPD by Seahorse XFe24 analyzer; assay type: functional, organism-based
How it was run: (§2)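 Malate-dependent OCR of P. falciparum measured first as 5 basal timepoints. Compound (5 μM) then injected and OCR followed for 8 timepoints. TMPD (cytochrome c donor) then added for 5 timepoints, followed by NaN3 (complex IV inhibitor) for 5 timepoints. Means and SDs of 3 technical replicates.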

[4] = test system: Plasmodium falciparum; assay: Antimalarial activity against asexual blood stage Plasmodium falciparum Dd2 harbouring Cyt b with I22L mutant incubated for 72 hrs by flow cytometry analysis; assay type: functional, organism-based; conditions: Dd2, 72 h; how it was run: as §1
[5] = test system: Plasmodium falciparum; assay: Effect on oxygen consumption rate in Plasmodium falciparum infected with human RBC at 5 uM by Seahorse XFe24 analyzer; assay type: functional, organism-based; how it was run: as §2
[6] = test system: Plasmodium falciparum; assay: Antimalarial activity against asexual Plasmodium falciparum 3D7 incubated for 72 hrs by LDH assay; assay type: functional, organism-based; conditions: 3D7, 72 h
How it was run: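 P. falciparum 3D7 asexual parasites exposed 72 h at 37 °C (5 % CO2, 5 % O2) to a 10-point 1-in-3 dilution series […], 0.1 % DMSO; 0.1 % DMSO and 100 nM chloroquine as controls. Plates frozen at −80 °C and thawed, then LDH read (lactate/APAD/NBT/diaphorase, Tris pH 7.5) at 650 nm after 30 min.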

[7] = test system: Plasmodium falciparum; assay: Antimalarial activity against asexual synchronized ring stage Plasmodium falciparum 3D7 infected with human RBC assessed as parasite arrest measured after 12 to 48 hrs by SYBR green staining based flow cytometry analysis; assay type: functional, organism-based; conditions: time 12-48 hrs
How it was run: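 Parasitemia measured by flow cytometry of SYBR Green-stained infected RBCs; mean of three technical replicates.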

[8] = test system: Plasmodium falciparum; assay: Antimalarial activity in asexual blood-stage Plasmodium falciparum Dd2-B2 infected in human O+ RBC assessed as minimum inoculum of resistance at 3 times IC90 measured for 60 days by SYBR green/Mito tracker deep red based flow cytometry analysis; assay type: functional, organism-based; conditions: time 60.0 day
How it was run: (§3)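 Cultures were grown in human O+ RBCs at 3 % hematocrit in AlbuMAX-supplemented RPMI-1640 at 37 °C under 5 % O2/5 % CO2/90 % N2. […] Wells were checked three times weekly by flow cytometry and smear; a well was positive at 0.3 % parasitemia with parasites seen on smear.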

[9] = test system: Plasmodium falciparum; assay: Antiplasmodial activity against Plasmodium falciparum NF54 stage V gametocytes assessed as reduction in xanthurenic acid induced female gametocyte development measured after 48 hrs by fluorescence microscopic analysis; conditions: NF54, 48 h
[10] = test system: Plasmodium falciparum; assay: Antimalarial activity against asexual N-cyclopropyl-4-((cyclopropyl(2,4-dichlorobenzyl)amino)methyl)benzamide-resistant Plasmodium falciparum harbouring DHODH genome with 2 fold CNV measured after 72 hrs by LDH assay; assay type: functional, organism-based
How it was run: (§4)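 They were tested in a 72 h LDH assay: 10-point 3-fold dilutions […] in 0.1 % DMSO, with 100 nM chloroquine as the kill control. Incubation was 37 °C under 5 % CO2/5 % O2, then freeze–thaw, APAD/NBT/diaphorase mix, A650 after 30 min, and a four-parameter fit.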

[11] = test system: Plasmodium falciparum; assay: Effect on oxygen consumption rate in Plasmodium falciparum infected with human RBC at 5 uM in presence of NaN3 by Seahorse XFe24 analyzer; assay type: functional, organism-based; how it was run: as §2
[12] = test system: Plasmodium falciparum; assay: Antimalarial activity against asexual blood stage Plasmodium falciparum Dd2 incubated for 72 hrs by flow cytometry analysis; assay type: functional, organism-based; conditions: Dd2, 72 h; how it was run: as §1
[13] = test system: Plasmodium falciparum; assay: Antimalarial activity against asexual synchronized ring stage Plasmodium falciparum 3D7 infected with human RBC assessed as parasite growth inhibition measured after 48 hrs by giemsa staining based microscopy analysis; assay type: functional, organism-based; conditions: 3D7, Erythrocyte
How it was run: (§5)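 Giemsa-stained blood smears scored by microscopy for stage progression.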

[14] = test system: Plasmodium falciparum; assay: Antimalarial activity against asexual blood stage Plasmodium falciparum Dd2-B2 assessed as parasite recrudescence by measuring minimum inoculum of resistance measured for 60 days by flow cytometry; assay type: functional; conditions: time 60 day; how it was run: as §3
[15] = test system: Plasmodium falciparum; assay: Antimalarial activity against asexual synchronized ring stage Plasmodium falciparum 3D7 infected with human RBC assessed as parasite arrest at 10 times EC50 treated every 24 hrs for 120 hrs followed by compound washout and subsequent addition of RBCs measured after 28 days by parasite reduction ratio assay; assay type: functional, organism-based
How it was run: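 Parasite reduction ratio assay on 3D7. […] Compound then washed out and uninfected RBCs and medium added. Regrowth measured by LDH assay after 28 days; means and SDs of 3 replicate experiments.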

[16] = test system: Plasmodium falciparum; assay: Antimalarial activity against asexual synchronized ring stage Plasmodium falciparum 3D7 infected with human RBC assessed as parasite arrest measured after 24 hrs by giemsa staining based microscopy analysis; assay type: functional, organism-based; how it was run: as §5
[17] = test system: Plasmodium falciparum; assay: Antimalarial activity against asexual Plasmodium falciparum 3D7 harbouring cytb with V259L mutant at Qo site incubated for 72 hrs by SYBR green staining based flow cytometry analysis; conditions: 3D7, 72 h
[18] = test system: HepG2; assay: Cytotoxicity against human HepG2 cells assessed as reduction in cell viability measured after 48 hrs by cell-titer glo assay; assay type: functional
How it was run: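 HepG2 cells grown in DMEM with 10 % FCS; 1000 cells per well seeded onto a 1:2 dilution series from 50 μM (0.5 % DMSO). Incubated 48 h at 37 °C, 5 % CO2. Viability read by CellTiter-Glo and normalised to DMSO and 10 μM bortezomib controls. Value from four-parameter fit; average of ≥2 independent experiments.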

[19] = test system: Plasmodium berghei; assay: Antiplasmodial activity against exo-erythrocytic stage Plasmodium berghei sporozoites expressing GFP-Luc fused genes infected in human HepG2-A16-CD81 cells expressing EGFP assessed as reduction in parasite growth measured after 48 hrs by bioluminescence analysis; assay type: functional, organism-based; conditions: HepG2-A16-CD81, 48 h
How it was run: (§6)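 HepG2 cells pre-treated with a 10-point dilution series of compound, then infected with luciferase-expressing P. berghei sporozoites. After 48 h, exoerythrocytic form viability read by bioluminescence.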

[20] = test system: Plasmodium falciparum; assay: Antimalarial activity against asexual N-cyclopropyl-4-((cyclopropyl(2,4-dichlorobenzyl)amino)methyl)benzamide-resistant Plasmodium falciparum harbouring DHODH genome with 5 fold CNV measured after 72 hrs by LDH assay; assay type: functional, organism-based; how it was run: as §4
[21] = test system: Plasmodium falciparum; assay: Antiplasmodial activity against Plasmodium falciparum NF54 stage V gametocytes assessed as reduction in xanthurenic acid induced male gametocyte development measured after 48 hrs by fluorescence microscopic analysis; conditions: NF54, 48 h
[22] = test system: Plasmodium falciparum; assay: Antimalarial activity against asexual compound resistant Plasmodium falciparum harbouring cyt b F264L mutant at Qo site measured after 72 hrs by LDH assay; assay type: functional, organism-based; how it was run: as §4
[23] = test system: Plasmodium falciparum; assay: Antimalarial activity against asexual 4-(((N-cyclopropyl-2,4,6-trimethylphenyl)sulfonamido)methyl)-N-methylbenzamide-resistant Plasmodium falciparum harbouring cyt b […] mutant at Qo site measured after 72 hrs by LDH assay; assay type: functional, organism-based; how it was run: as §4
[24] = test system: Plasmodium falciparum; assay: Antimalarial activity against asexual compound resistant Plasmodium falciparum harbouring cyt b […] mutant at Qo site measured after 72 hrs by LDH assay; assay type: functional, organism-based; how it was run: as §4
[25] = test system: Plasmodium berghei; assay: Antiplasmodial activity against liver stage Plasmodium berghei sporozoites infected in human HepG2 assessed as reduction in parasite growth measured after 48 hrs by bioluminescence analysis; assay type: functional, organism-based; conditions: HepG2, 48 h; how it was run: as §6

SMILES: Cc1cc(Nc2ccc(S(F)(F)(F)(F)F)cc2)n2nc(C(C)(F)F)nc2n1 [DSM-265]
EC50 [1]: > 10000 nM
EC50 [2]: > 10000 nM
Activity [3]: inactive
EC50 [4]: 8 nM
Activity [5]: inactive

EC50 [6]: 1800 nM
SMILES: O=C(NC1CCCC1)c1ccc(CN(Cc2ccc(Cl)cc2Cl)C2CC2)cc1

SMILES: O=C(NC1CC1)c1ccc(CN(Cc2ccc(Cl)cc2Cl)C2CC2)cc1
Activity [7]: Active
Activity [8]: Active
Activity [3]: inactive
EC50 [9]: > 25000 nM
EC50 [10]: 620 nM
Activity [11]: Active
EC50 [12]: 118 nM
EC50 [13]: 2500 nM
Activity [14]: 1.9 10^7No_unit
Activity [15]: Active; Compound Showed Moderate To Slow Rate Of Kill Than Pyrimethamine And Slightly Quicker Than Atq
Activity [16]: Active
Activity [5]: Active

SMILES: O=C1C(O)=C([C@H]2CC[C@H](c3ccc(Cl)cc3)CC2)C(=O)c2ccccc21 [ATOVAQUONE]
EC50 [1]: > 10000 nM
Activity [7]: Active
EC50 [17]: 13 nM
EC50 [2]: > 10000 nM
Activity [3]: inactive
Activity [11]: Active
EC50 [4]: 5400 nM
EC50 [13]: 11700 nM
Activity [16]: Active
Activity [5]: Active

EC50 [6]: 1200 nM
SMILES: O=C(Nc1ccccc1)c1ccc(CN(Cc2ccc(Cl)cc2Cl)C2CC2)cc1

EC50 [6]: 150 nM
SMILES: Cc1cccc(CN(Cc2ccc(C(=O)NC3CC3)cc2)C2CC2)c1C
CC50 [18]: > 40000 nM

SMILES: CNC(=O)c1ccc(CN(C2CC2)S(=O)(=O)c2c(C)cc(C)cc2C)cc1
EC50 [1]: > 10000 nM
Activity [7]: Active
EC50 [6]: 110 nM
EC50 [17]: 420 nM
EC50 [19]: 70 nM
Activity [8]: Active
EC50 [2]: > 10000 nM
EC50 [20]: 500 nM
Activity [3]: inactive
EC50 [9]: > 25000 nM
EC50 [21]: 1100 nM
Activity [11]: Active
EC50 [12]: 70 nM
CC50 [18]: > 40000 nM
EC50 [22]: 2100 nM
EC50 [23]: 283 nM
EC50 [4]: 65 nM
EC50 [24]: 1730 nM
EC50 [13]: 1300 nM
Activity [14]: >2 10^7No_unit
Activity [15]: Active; Compound Showed Moderate To Slow Rate Of Kill Than Pyrimethamine And Slightly Quicker Than Atq
Activity [16]: Active
EC50 [25]: > 50000 nM
Activity [5]: Active

EC50 [6]: 590 nM
SMILES: O=C(NC1CC1)c1ccc(CN(Cc2ccccc2)Cc2ccccc2)cc1

EC50 [6]: 400 nM
SMILES: CC(C)CN(Cc1ccc(C(=O)NC2CC2)cc1)C1CC1

EC50 [9]: > 25000 nM
SMILES: CCCN(Cc1ccc(C(=O)NC2CC2)cc1)Cc1c(C)cc(C)cc1C

EC50 [6]: > 10000 nM
SMILES: CN(C(=O)c1ccc(CN(Cc2ccccc2)C2CC2)cc1)C1CC1
